Experimental data from ChEMBL document CHEMBL4825692, “Benzofuranyl-2-imidazoles as imidazoline I2 receptor ligands for Alzheimer's disease” (Eur J Med Chem, 2021).
Calls of active or inactive are those of the source. No cut-off for these calls is given here.

Tests used:
Cytochrome P450 2C19 = Cytochrome P450 2C19 (Homo sapiens, UniProt P33261); assay: Inhibition of CYP2C19 (unknown origin) at 10 uM; type: ADME
In short: (§1)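 Recombinant human CYP1A2, CYP2C9, CYP2C19, CYP2D6 and CYP3A4 (7-BFC or DBF as probe) were tested with probe substances and fluorescent detection, with test compound at 10 μM.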

K562 = assay: Cytotoxicity against human K562 cells at 100 uM by real time IncuCyte proliferation assay; type: cell-based; conditions: k562, 100 µM
In short: (§2)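 Adherent lines (LN-229, Capan-1, HCT-116, NCI-H460) seeded at 500–1500 cells/well and treated after overnight attachment. Suspension lines (HL-60, K-562, Z-138, DND-41) seeded at 2500–5500 cells/well directly with compound. Highest concentration 100 μM; proliferation tracked by real-time IncuCyte imaging over 72 h at 37 °C.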

CAPAN-1 = assay: Cytotoxicity against human CAPAN-1 cells at 100 uM by real time IncuCyte proliferation assay; type: cell-based; conditions: capan-1, 100 µM; in short: as §2
[1] = Displacement of [3H]idazoxan from imidazoline I2 receptor high affinity site in rat brain cerebral cortex membrane measured after 30 mins by liquid scintillation counting spectrometry
[2] = Stability in mouse plasma assessed as compound remaining after 6 hrs; type: ADME, cell-free; conditions: read-out: Stabilty
[3] = Displacement of [3H]2-BFI from imidazoline I2 receptor low affinity site in Swiss mouse brain cerebral cortex membrane measured after 45 mins by liquid scintillation counting spectrometry
Homo sapiens [4] = species: Homo sapiens; assay: Displacement of [3H]2-BFI from imidazoline I2 receptor in post-mortem human brain frontal cortex membrane assessed as occupancy at high affinity site measured after 45 mins by liquid scintillation counting spectrometry
Cytochrome P450 1A2 = molecular target: T1, Cytochrome P450 1A2 (Homo sapiens, UniProt P05177); assay: Inhibition of CYP1A2 (unknown origin) at 10 uM; type: ADME; in short: as §1
T1 sequence (P05177 whole entry): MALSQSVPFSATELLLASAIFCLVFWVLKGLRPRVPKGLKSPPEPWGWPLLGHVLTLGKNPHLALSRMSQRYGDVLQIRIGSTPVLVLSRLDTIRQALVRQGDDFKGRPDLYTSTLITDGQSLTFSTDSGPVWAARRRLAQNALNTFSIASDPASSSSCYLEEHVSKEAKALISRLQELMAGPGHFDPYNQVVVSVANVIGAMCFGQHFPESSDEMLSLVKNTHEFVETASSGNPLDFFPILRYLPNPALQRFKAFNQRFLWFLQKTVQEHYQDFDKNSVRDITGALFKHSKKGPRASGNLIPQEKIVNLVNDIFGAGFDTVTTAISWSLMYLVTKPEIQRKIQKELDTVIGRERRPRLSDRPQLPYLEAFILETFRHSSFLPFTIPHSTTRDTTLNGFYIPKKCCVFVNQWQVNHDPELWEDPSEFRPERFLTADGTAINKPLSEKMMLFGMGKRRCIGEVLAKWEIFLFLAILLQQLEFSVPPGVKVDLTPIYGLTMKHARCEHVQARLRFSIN

Cytochrome P450 3A4 = Cytochrome P450 3A4 (Homo sapiens, UniProt P08684); assay: Inhibition of CYP3A4 (unknown origin) using as DBF as substrate at 10 uM; type: ADME; in short: as §1
Cytochrome P450 3A4, sequence (P08684 whole entry): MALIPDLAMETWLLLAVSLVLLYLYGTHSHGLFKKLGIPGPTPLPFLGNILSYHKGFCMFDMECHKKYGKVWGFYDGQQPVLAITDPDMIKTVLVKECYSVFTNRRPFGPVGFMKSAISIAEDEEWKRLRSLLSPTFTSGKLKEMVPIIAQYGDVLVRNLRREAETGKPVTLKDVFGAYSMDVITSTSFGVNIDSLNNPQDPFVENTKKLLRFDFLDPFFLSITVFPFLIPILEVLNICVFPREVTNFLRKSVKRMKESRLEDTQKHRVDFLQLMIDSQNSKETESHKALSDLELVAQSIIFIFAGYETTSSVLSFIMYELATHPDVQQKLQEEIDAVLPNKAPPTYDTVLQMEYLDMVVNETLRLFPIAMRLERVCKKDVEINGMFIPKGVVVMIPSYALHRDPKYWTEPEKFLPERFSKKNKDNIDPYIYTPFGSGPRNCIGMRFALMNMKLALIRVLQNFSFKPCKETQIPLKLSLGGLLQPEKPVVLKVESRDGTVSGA

Rattus norvegicus = species: Rattus norvegicus; assay: Displacement of [3H]idazoxan from imidazoline I2 receptor in rat brain cerebral cortex membrane assessed as occupancy at high affinity site measured after 30 mins by liquid scintillation counting spectrometry
[5] = Plasma protein binding in mouse assessed as unbound fraction; type: ADME, cell-free
NCI-H460 = assay: Cytotoxicity against human NCI-H460 cells at 100 uM by real time IncuCyte proliferation assay; type: cell-based; conditions: nci-h460, 100 µM; in short: as §2
[6] = Solubility of compound at pH 1.13; type: physicochemical; conditions: buffer
In short: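 Solubility was measured at pH 1.13, 4.61 and 6.97, simulating gastric and intestinal fluids, and classed by European Pharmacopoeia terms.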

[7] = Displacement of [3H]2-BFI from imidazoline I2 receptor in post-mortem human brain frontal cortex membrane one site model measured after 45 mins by liquid scintillation counting spectrometry
[8] = Hypothermic effect in CD-1 mouse assessed as reduction in body temperature at 50 mg/kg, ip measured up to 3 hrs by rectal thermometric method; type: ADME, organism-based; conditions: in vivo
In short: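 Adult male and female CD-1 mice (n = 5 per group) given single i.p. doses (1, 5, 10, 20, 30, 50 mg/kg) or saline vehicle 2 ml/kg. Rectal temperature read with a digital probe before dosing and 1, 2 and 3 h after; change from basal value analysed by repeated measures ANOVA with Sidak's test.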

[9] = Stability in human plasma assessed as compound remaining after1 hrs; type: ADME, cell-free; conditions: read-out: Stabilty
In short: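 Pooled human plasma from healthy donors, sampled at 0, 1, 2 and 6 h, reported as percentage of parent remaining.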

LN-229 = assay: Cytotoxicity against human LN-229 cells at 100 uM by real time IncuCyte proliferation assay; type: cell-based; conditions: ln-229, 100 µM; in short: as §2
HL-60 = assay: Cytotoxicity against human HL-60 cells at 100 uM by real time IncuCyte proliferation assay; type: cell-based; conditions: hl-60, 100 µM; in short: as §2
[10] = Displacement of [3H]2-BFI from imidazoline I2 receptor low affinity site in post-mortem human brain frontal cortex membrane two site model measured after 45 mins by liquid scintillation counting spectrometry
[11] = AUC (0 to t) in CD-1 mouse at 10 mg/kg, po measured after 24 hrs by HPLC/UV-VS analysis; type: ADME, organism-based; parameters: route oral, time 24 hrs, dose 10 mg/kg; conditions: in vivo
In short: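 Male CD1 mice; plasma concentration of drug at 15 min to 24 h after a single oral 10 mg/kg dose, measured by HPLC with UV at 290 nm (calibration 0,025-5 μg/mL, peak area ratio). Non-compartmental analysis of mean concentration–time curves: AUC by trapezoidal rule, Cmax read directly from the mean curve.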

Mus musculus [12] = assay: Antialzheimer activity in 5xFAD transgenic Alzheimer disease mouse model assessed as decrease in iNOS expression at 1 mg/kg/day by Western blot analysis
Cytochrome P450 2D6 = Cytochrome P450 2D6 (Homo sapiens, UniProt P10635); assay: Inhibition of CYP2D6 (unknown origin) at 10 uM; type: ADME; in short: as §1
Cytochrome P450 2D6, sequence (P10635 whole entry): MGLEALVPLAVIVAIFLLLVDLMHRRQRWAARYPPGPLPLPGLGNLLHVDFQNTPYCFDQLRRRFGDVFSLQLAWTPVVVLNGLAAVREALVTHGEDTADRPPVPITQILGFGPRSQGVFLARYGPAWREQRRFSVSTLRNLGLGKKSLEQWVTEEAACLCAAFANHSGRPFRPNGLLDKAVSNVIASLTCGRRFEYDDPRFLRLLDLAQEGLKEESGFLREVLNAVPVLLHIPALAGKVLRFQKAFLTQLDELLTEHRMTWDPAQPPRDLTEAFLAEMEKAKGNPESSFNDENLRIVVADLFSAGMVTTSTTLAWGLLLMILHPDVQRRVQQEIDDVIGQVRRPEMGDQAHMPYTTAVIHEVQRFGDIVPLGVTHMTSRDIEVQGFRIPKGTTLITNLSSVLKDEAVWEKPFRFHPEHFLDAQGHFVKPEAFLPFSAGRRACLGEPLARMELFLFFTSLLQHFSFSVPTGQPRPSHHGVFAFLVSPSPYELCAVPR

Mus musculus [13] = assay: Antialzheimer activity in 5xFAD transgenic Alzheimer disease mouse model assessed as increase in SOD1 expression at 1 mg/kg/day by Western blot analysis
Homo sapiens [14] = species: Homo sapiens; assay: Selectivity index, ratio of pKi for displacement of [3H]2-BFI from imidazoline I2 receptor in post-mortem human brain frontal cortex membrane to pKi for displacement of [3H]-RX821002 from adrenergic alpha 2 receptor in post-mortem human brain frontal cortex membrane; type: cell membranes
[15] = Microsomal stability in mouse liver microsomes assessed as parent compound remaining after 60 mins; type: ADME, Microsome; conditions: read-out: Stabilty
In short: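 Human and mouse microsomes, incubation for 60 min, with percentage of parent compound remaining reported.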

[16] = Displacement of [3H]clonidine from imidazoline I1 receptor low affinity site in human hypothalamic membranes measured after 30 mins by liquid scintillation counting spectrometry; type: cell membranes, Hypothalamus, Membrane

Cytochrome P450 2C19, sequence (P33261 whole entry): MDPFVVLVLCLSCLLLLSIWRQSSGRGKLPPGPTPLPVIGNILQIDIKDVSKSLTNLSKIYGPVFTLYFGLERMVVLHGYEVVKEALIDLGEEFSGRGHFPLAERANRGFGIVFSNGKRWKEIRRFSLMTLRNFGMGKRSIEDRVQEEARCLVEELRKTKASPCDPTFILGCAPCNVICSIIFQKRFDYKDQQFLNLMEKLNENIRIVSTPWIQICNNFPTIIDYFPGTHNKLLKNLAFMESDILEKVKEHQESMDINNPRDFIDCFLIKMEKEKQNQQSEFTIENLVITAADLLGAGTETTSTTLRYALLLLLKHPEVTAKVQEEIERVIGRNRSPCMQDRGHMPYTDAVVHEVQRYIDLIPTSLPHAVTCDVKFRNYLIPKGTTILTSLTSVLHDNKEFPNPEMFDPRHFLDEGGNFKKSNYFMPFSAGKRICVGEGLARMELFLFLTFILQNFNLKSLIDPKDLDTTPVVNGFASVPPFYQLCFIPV

## Cl.c1ccc2oc(-c3ncc[nH]3)cc2c1
Cytochrome P450 2C19
  inhibition (INH): Not Active
K562
  Activity: Non-Toxic
CAPAN-1
  Activity: Non-Toxic
[1]
  pKi: 6.45
[2]
  remaining at 6 h: 100%
[3]
  pKi: 6
Homo sapiens [4]
  Activity: 34%
Cytochrome P450 1A2
  inhibition (INH): Not Active
Cytochrome P450 3A4
  inhibition (INH): Not Active
Rattus norvegicus
  Activity: 79%
[5]
  fraction unbound: 0.16
NCI-H460
  Activity: Non-Toxic
[6]
  solubility: Soluble
[7]
  pKi: 6.67
[8]
  Activity: Toxic
[9]
  remaining at 1 h: 83%
LN-229
  Activity: Non-Toxic
HL-60
  Activity: Non-Toxic
[10]
  pKi: 6.02
[11]
  AUC(0-t) at 24 h: 2700 ng·h/mL
Mus musculus [12]
  Activity: Active
Cytochrome P450 2D6
  inhibition (INH): Not Active
Mus musculus [13]
  Activity: Active
Homo sapiens [14]
  Selectivity Index: 3090
[15]
  remaining at 1 h: 36%
[16]
  Ki: 250 µM
